The target of experiment [1] is T1, Pyruvate kinase PKM (Homo sapiens, UniProt P14618). Briefly: Activation of PKM1 assessed as pyruvate formation by fluorescent pyruvate kinase-lactate dehydrogenase coupled assay.
For experiment [2], the target named is T1, Pyruvate kinase PKM. Description: Activation of PKM1 assessed as ATP product formation by luminescent pyruvate kinase-luciferase coupled assay. The essentials: (§1)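 Luciferase-coupled ATP production assay run as for PKM2: imidazole pH 7.2 buffer with KCl, MgCl2, Tween 20 and BSA, 0.1 mM ADP, 0.5 mM PEP, 1 h at r.t., Kinase-Glo luminescence. Enzyme final concentrations were PKM1 1 nM, PKL 0.1 nM, PKR 0.1 nM. % activation normalized to DMSO (neutral) and no-enzyme controls.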

The target of experiment [3] is T1, Pyruvate kinase PKM. Description: Activation of PKM2 assessed as ATP product formation at 57 uM by luminescent pyruvate kinase-luciferase coupled assay relative to fructose-1,6-bis-phosphate. The essentials: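 Recombinant human PKM2 (0.1 nM final) in 50 mM imidazole pH 7.2, 50 mM KCl, 7 mM MgCl2, 0.01% Tween 20, 0.05% BSA; 0.1 mM ADP, 0.5 mM PEP; 1 h at r.t., then Kinase-Glo luciferase read of ATP formed. Activation % = (c−n)/(n−i)×100 against DMSO and no-enzyme controls; 100% ≈ 2-fold over basal signal. Max response taken at 57 μM; three separate experiments.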

Experiment [4] addresses Pyruvate kinase PKLR (Homo sapiens) (UniProt P30613). Description: Activation of PKL assessed as ATP product formation by luminescent pyruvate kinase-luciferase coupled assay relative to control. Details: concentration or dose not given beside the values. The essentials:
as §1

Experiment [5] has the same target. Description: Activation of PKL assessed as pyruvate formation by fluorescent pyruvate kinase-lactate dehydrogenase coupled assay relative to control. Details: concentration or dose not given beside the values.
Experiment [6] shares this target. Briefly: Activation of PKR assessed as pyruvate formation by fluorescent pyruvate kinase-lactate dehydrogenase coupled assay relative to control. Details: concentration or dose not given beside the values.
Experiment [7] has the same target. Description: Activation of PKR assessed as ATP product formation by luminescent pyruvate kinase-luciferase coupled assay relative to control. More on the design: concentration or dose not given beside the values. The gist of the method:
as §1

Structures are written as SMILES. Calls of active or inactive are those of the source. The rule behind the calls is not given here. Bounds are passed on as bounds.

Pyruvate kinase PKLR (Homo sapiens), sequence (P30613 whole entry, looked up): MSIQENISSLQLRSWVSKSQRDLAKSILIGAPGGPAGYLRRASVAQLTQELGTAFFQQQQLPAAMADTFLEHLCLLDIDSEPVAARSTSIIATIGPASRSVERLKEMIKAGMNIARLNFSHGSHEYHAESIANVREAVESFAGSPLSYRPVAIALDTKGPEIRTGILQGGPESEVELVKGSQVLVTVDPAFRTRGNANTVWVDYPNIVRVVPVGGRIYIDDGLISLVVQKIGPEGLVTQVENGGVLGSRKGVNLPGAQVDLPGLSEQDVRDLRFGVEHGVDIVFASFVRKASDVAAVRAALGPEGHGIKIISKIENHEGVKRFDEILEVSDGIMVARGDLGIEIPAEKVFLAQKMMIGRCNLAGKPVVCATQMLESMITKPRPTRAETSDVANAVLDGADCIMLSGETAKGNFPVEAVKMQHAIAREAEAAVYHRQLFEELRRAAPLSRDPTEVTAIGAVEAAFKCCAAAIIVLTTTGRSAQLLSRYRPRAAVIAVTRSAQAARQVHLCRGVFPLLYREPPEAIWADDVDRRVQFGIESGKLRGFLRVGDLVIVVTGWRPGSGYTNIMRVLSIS
T1 sequence (P14618 2-531 limits assumed): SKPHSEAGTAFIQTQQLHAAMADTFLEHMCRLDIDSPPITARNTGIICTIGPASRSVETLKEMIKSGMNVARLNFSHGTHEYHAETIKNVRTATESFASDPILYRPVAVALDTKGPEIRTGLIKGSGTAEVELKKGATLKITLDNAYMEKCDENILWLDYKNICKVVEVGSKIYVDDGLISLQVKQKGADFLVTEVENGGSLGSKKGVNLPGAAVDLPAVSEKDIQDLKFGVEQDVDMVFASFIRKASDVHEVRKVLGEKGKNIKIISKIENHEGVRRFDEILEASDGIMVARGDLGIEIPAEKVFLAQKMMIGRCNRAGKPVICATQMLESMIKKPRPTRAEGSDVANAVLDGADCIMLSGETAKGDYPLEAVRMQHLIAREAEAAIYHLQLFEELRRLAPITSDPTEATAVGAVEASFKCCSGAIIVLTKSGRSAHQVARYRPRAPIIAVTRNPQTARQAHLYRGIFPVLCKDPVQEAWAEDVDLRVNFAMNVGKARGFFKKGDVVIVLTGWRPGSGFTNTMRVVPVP

As to `O=C1CN(S(=O)(=O)c2ccc3c(c2)OCCO3)CCN1S(=O)(=O)c1c(F)cccc1F`, the outcome at Pyruvate kinase PKM [1] and on Pyruvate kinase PKM [2] was inactive. For the same molecule, the Activity on Pyruvate kinase PKM [3] is 96.9%; in experiment [4] it was below 30%; in experiment [5], below 30%; in experiment [6], below 30%; in experiment [7] it was below 30%.

Regarding `Cn1ccc2cc(S(=O)(=O)N3CCN(S(=O)(=O)c4c(F)cccc4F)CC3)ccc21`, the outcome at Pyruvate kinase PKM [1] and at Pyruvate kinase PKM [2] was inactive. The Activity at Pyruvate kinase PKM [3] was 91.1%; in experiment [4] it was below 30%; in experiment [5] it was below 30%; in experiment [6], below 30%; in experiment [7], below 30%.

Take `O=S(=O)(c1ccc2c(c1)OCCO2)N1CCN(S(=O)(=O)c2ccc(F)cc2F)CC1`: the result at Pyruvate kinase PKM [1] and on Pyruvate kinase PKM [2] was inactive. For the same molecule, the Activity on Pyruvate kinase PKM [3] is 113%; in experiment [4], below 30%; in experiment [5], below 30%; in experiment [6], below 30%; in experiment [7] it was below 30%.

Regarding `C[C@H]1CN(S(=O)(=O)c2c(F)cccc2F)CCN1S(=O)(=O)c1ccc2c(c1)OCCO2`, the result at Pyruvate kinase PKM [1] and at Pyruvate kinase PKM [2] was inactive. Besides, the Activity was 109% at Pyruvate kinase PKM [3]; below 30% in experiment [4]; below 30% in experiment [5]; below 30% in experiment [6]; below 30% in experiment [7].

Take `COc1cc(F)c(S(=O)(=O)N2CCN(S(=O)(=O)c3ccc4c(c3)OCCO4)CC2)c(F)c1`: the result at Pyruvate kinase PKM [1] and at Pyruvate kinase PKM [2] was inactive. The Activity was 91.8% at Pyruvate kinase PKM [3]; below 30% in experiment [4]; below 30% in experiment [5]; below 30% in experiment [6]; below 30% in experiment [7].

`COc1ccc(S(=O)(=O)N2CCN(S(=O)(=O)c3ccc(OC)cc3)CC2)cc1`: the result on Pyruvate kinase PKM [1] and on Pyruvate kinase PKM [2] was inactive. Besides, the Activity is 87.6% at Pyruvate kinase PKM [3]; below 30% in experiment [4]; below 30% in experiment [5]; below 30% in experiment [6]; below 30% in experiment [7].

Take `O=S(=O)(c1ccc2c(c1)OCCO2)C1CCN(S(=O)(=O)c2c(F)cccc2F)CC1`: the outcome at Pyruvate kinase PKM [1] and on Pyruvate kinase PKM [2] was inactive. Besides, the Activity at Pyruvate kinase PKM [3] is 110%; in experiment [4], below 30%; in experiment [5], below 30%; in experiment [6], below 30%; in experiment [7] it was below 30%.

With `O=S(=O)(c1ccc2c(c1)OCCO2)N1CCN(S(=O)(=O)c2c(F)ccc(O)c2F)CC1`, the result at Pyruvate kinase PKM [1] and on Pyruvate kinase PKM [2] was inactive. The Activity on Pyruvate kinase PKM [3] is 95.3%; in experiment [4], below 30%; in experiment [5] it was below 30%; in experiment [6], below 30%; in experiment [7], below 30%.

Consider `O=S(=O)(c1c(F)cccc1F)N1CCN(S(=O)(=O)c2c(F)cccc2F)CC1`, for which the result at Pyruvate kinase PKM [1] and on Pyruvate kinase PKM [2] was inactive. Besides, the Activity at Pyruvate kinase PKM [3] was 74.3%; in experiment [4] it was below 30%; in experiment [5], below 30%; in experiment [6], below 30%; in experiment [7] it was below 30%.

Regarding `O=S(=O)(c1ccc(Cl)cc1)N1CCN(S(=O)(=O)c2ccc3c(c2)OCCO3)CC1`, the result on Pyruvate kinase PKM [1] and on Pyruvate kinase PKM [2] was inactive. Moreover, the Activity in experiment [4], in experiment [5], in experiment [6] and in experiment [7] was below 30% in each case.

On to `O=S(=O)(c1cccc(F)c1)N1CCN(S(=O)(=O)c2ccc3c(c2)OCCO3)CC1`, for which the outcome at Pyruvate kinase PKM [1] and on Pyruvate kinase PKM [2] was inactive. For the same molecule, the Activity on Pyruvate kinase PKM [3] was 107%; in experiment [4], below 30%; in experiment [5], below 30%; in experiment [6], below 30%; in experiment [7], below 30%.

With `O=S(=O)(NCCCNS(=O)(=O)c1c(F)cccc1F)c1ccc2c(c1)OCCO2`, the result at Pyruvate kinase PKM [1] and on Pyruvate kinase PKM [2] was inactive. Also, the Activity was 106% at Pyruvate kinase PKM [3]; below 30% in experiment [4]; below 30% in experiment [5]; below 30% in experiment [6]; below 30% in experiment [7].

Regarding `O=S(=O)(N[C@H]1CC[C@H](NS(=O)(=O)c2c(F)cccc2F)CC1)c1ccc2c(c1)OCCO2`, the outcome on Pyruvate kinase PKM [1] and on Pyruvate kinase PKM [2] was inactive. The Activity at Pyruvate kinase PKM [3] was 90.8%; in experiment [4], below 30%; in experiment [5], below 30%; in experiment [6] it was below 30%; in experiment [7] it was below 30%.

Regarding `O=S(=O)(c1ccc2c(c1)OCO2)N1CCN(S(=O)(=O)c2c(F)cccc2F)CC1`, the result at Pyruvate kinase PKM [1] and on Pyruvate kinase PKM [2] was inactive. The Activity on Pyruvate kinase PKM [3] was 61%; in experiment [4], below 30%; in experiment [5] it was below 30%; in experiment [6], below 30%; in experiment [7], below 30%.

With `O=S(=O)(c1c(F)cccc1F)C1CCN(S(=O)(=O)c2ccc3c(c2)OCCO3)CC1`, the outcome at Pyruvate kinase PKM [1] and at Pyruvate kinase PKM [2] was inactive. The Activity is 104% at Pyruvate kinase PKM [3]; below 30% in experiment [4]; below 30% in experiment [5]; below 30% in experiment [6]; below 30% in experiment [7].

`C[C@@H]1CN(S(=O)(=O)c2c(F)cccc2F)CCN1S(=O)(=O)c1ccc2c(c1)OCCO2`: the outcome on Pyruvate kinase PKM [1] and on Pyruvate kinase PKM [2] was inactive. For the same molecule, the Activity at Pyruvate kinase PKM [3] was 98.8%; in experiment [4] it was below 30%; in experiment [5], below 30%; in experiment [6] it was below 30%; in experiment [7], below 30%.

Take `O=S(=O)(c1ccc2c(c1)OCCO2)N1CCN(S(=O)(=O)c2cc(F)c(F)cc2F)CC1`: the result at Pyruvate kinase PKM [1] and at Pyruvate kinase PKM [2] was inactive. Also, the Activity was 105% at Pyruvate kinase PKM [3]; below 30% in experiment [4]; below 30% in experiment [5]; below 30% in experiment [6]; below 30% in experiment [7].

`COc1ccc(S(=O)(=O)N2CCN(S(=O)(=O)c3c(F)cccc3F)CC2)cc1`: the result on Pyruvate kinase PKM [1] and on Pyruvate kinase PKM [2] was inactive. Moreover, the Activity at Pyruvate kinase PKM [3] was 102%; in experiment [4], below 30%; in experiment [5] it was below 30%; in experiment [6] it was below 30%; in experiment [7], below 30%.

As to `CC1(C)CCc2cc(S(=O)(=O)N3CCN(S(=O)(=O)c4c(F)cccc4F)CC3)ccc2O1`, the result on Pyruvate kinase PKM [1] and at Pyruvate kinase PKM [2] was inactive. The Activity on Pyruvate kinase PKM [3] is 119%; in experiment [4], below 30%; in experiment [5] it was below 30%; in experiment [6] it was below 30%; in experiment [7], below 30%.

As for `O=S(=O)(c1ccc2c(c1)OCCO2)N1CCN(S(=O)(=O)c2ccccn2)CC1`, the result at Pyruvate kinase PKM [1] and on Pyruvate kinase PKM [2] was inactive. In addition, the Activity at Pyruvate kinase PKM [3] is 103%; in experiment [4], below 30%; in experiment [5], below 30%; in experiment [6], below 30%; in experiment [7] it was below 30%.

For the molecule `O=C1CN(S(=O)(=O)c2c(F)cccc2F)CCN1S(=O)(=O)c1ccc2c(c1)OCCO2`, the result on Pyruvate kinase PKM [1] and at Pyruvate kinase PKM [2] was inactive. In addition, the Activity at Pyruvate kinase PKM [3] is 105%; in experiment [4] it was below 30%; in experiment [5], below 30%; in experiment [6] it was below 30%; in experiment [7] it was below 30%.

In the case of `O=S(=O)(c1ccc2c(c1)OCCO2)N1CCN(S(=O)(=O)c2ccc3c(c2)OCCO3)CC1`, the outcome at Pyruvate kinase PKM [1] and at Pyruvate kinase PKM [2] was inactive. Moreover, the Activity on Pyruvate kinase PKM [3] was 89.7%; in experiment [4], below 30%; in experiment [5] it was below 30%; in experiment [6], below 30%; in experiment [7], below 30%.

In the case of `N#Cc1ccc(S(=O)(=O)N2CCN(S(=O)(=O)c3ccc4c(c3)OCCO4)CC2)cc1`, the result at Pyruvate kinase PKM [1] and on Pyruvate kinase PKM [2] was inactive. Besides, the Activity is 44.1% on Pyruvate kinase PKM [3]; below 30% in experiment [4]; below 30% in experiment [5]; below 30% in experiment [6]; below 30% in experiment [7].

Take `O=S(=O)(c1ccc(F)cc1)N1CCN(S(=O)(=O)c2ccc3c(c2)OCCO3)CC1`: the outcome at Pyruvate kinase PKM [1] and on Pyruvate kinase PKM [2] was inactive. The Activity in experiment [4], in experiment [5], in experiment [6] and in experiment [7] was below 30% in each case.

The values above are taken from ChEMBL document CHEMBL1156261, “Evaluation of substituted N,N'-diarylsulfonamides as activators of the tumor cell specific M2 isoform of pyruvate kinase” (J Med Chem, 2010).
